# Assay results reported in ChEMBL document CHEMBL1909618, “Non-steroidal dissociated glucocorticoid agonists: indoles as A-ring mimetics and function-regulating pharmacophores” (Bioorg Med Chem Lett, 2011).
# pIC50: −log10 of the molar value.
# Assays:
# [1] = biological target: T1, Progesterone receptor (Homo sapiens, UniProt P06401); test: Displacement of tetramethylrhodamine-labeled RU-486 from human recombinant progesterone receptor expressed in baculovirus infected insect cells by fluorescence polarization assay
# T1 sequence (P06401 whole entry): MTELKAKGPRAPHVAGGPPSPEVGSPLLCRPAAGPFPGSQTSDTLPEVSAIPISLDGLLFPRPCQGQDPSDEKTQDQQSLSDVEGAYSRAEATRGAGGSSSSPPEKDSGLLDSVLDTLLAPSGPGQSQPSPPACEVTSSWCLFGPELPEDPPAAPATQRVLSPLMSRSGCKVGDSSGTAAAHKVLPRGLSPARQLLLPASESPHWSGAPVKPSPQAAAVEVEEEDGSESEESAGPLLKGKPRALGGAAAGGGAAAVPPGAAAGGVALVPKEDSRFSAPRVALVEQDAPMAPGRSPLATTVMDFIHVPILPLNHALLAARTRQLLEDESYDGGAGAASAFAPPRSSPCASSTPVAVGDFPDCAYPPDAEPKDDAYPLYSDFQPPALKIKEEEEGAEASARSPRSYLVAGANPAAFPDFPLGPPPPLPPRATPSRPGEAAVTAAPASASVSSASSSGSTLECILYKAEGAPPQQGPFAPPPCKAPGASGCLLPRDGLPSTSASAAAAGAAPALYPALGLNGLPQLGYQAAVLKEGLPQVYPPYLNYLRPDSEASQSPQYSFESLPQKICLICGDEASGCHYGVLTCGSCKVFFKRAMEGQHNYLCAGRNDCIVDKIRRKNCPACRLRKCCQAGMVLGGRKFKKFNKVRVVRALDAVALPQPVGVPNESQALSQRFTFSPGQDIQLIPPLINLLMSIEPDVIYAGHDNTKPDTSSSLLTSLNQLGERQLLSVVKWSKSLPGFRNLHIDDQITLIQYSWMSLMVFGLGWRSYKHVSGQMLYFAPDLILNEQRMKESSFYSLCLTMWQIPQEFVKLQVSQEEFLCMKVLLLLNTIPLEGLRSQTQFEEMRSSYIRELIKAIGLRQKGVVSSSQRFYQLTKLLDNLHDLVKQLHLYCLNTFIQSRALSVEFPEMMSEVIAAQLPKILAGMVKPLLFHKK
# Method in brief: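 Fluorescence polarization competition assays with recombinant human receptors in lysates of baculovirus-infected insect cells. Reactions contained 1% DMSO and ran 1 h at room temperature.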
# [2] = Oral bioavailability in B10.R3 mouse at 30 mg/kg; format: ADME, organism-based; conditions: in vivo
# Method in brief: (§1)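 Mouse PK: IV dose 1 mg/kg in PEG400/water (70:30); oral dose 30 mg/kg given as a suspension in 30% Cremophor. Values are the mean of 3 mice.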
# [3] = Oral bioavailability in Sprague-Dawley rat at 30 mg/kg; format: ADME, organism-based; conditions: in vivo
# Method in brief: (§2)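 Rat PK: IV dose 2 mg/kg in PEG400/water (70:30); oral dose 30 mg/kg in PEG400/H2O/Tween (80/18/2). Values are the mean of 3 rats.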
# [4] = Volume of distribution at steady state in Sprague-Dawley rat at 2 mg/kg, iv; format: ADME, organism-based; design: dose 2 mg/kg, route intravenous; conditions: in vivo, read-out: Vdss; method in brief: as §2
# [5] = biological target: T2, Glucocorticoid receptor (Homo sapiens) (UniProt P04150); test: Agonist activity at glucocorticoid receptor in human HeLa cells transfected with luciferase gene linked to MMTV promoter assessed as luciferase transactivation activity relative to Dexamethasone; format: functional, cell-based
# T2 sequence (whole entry): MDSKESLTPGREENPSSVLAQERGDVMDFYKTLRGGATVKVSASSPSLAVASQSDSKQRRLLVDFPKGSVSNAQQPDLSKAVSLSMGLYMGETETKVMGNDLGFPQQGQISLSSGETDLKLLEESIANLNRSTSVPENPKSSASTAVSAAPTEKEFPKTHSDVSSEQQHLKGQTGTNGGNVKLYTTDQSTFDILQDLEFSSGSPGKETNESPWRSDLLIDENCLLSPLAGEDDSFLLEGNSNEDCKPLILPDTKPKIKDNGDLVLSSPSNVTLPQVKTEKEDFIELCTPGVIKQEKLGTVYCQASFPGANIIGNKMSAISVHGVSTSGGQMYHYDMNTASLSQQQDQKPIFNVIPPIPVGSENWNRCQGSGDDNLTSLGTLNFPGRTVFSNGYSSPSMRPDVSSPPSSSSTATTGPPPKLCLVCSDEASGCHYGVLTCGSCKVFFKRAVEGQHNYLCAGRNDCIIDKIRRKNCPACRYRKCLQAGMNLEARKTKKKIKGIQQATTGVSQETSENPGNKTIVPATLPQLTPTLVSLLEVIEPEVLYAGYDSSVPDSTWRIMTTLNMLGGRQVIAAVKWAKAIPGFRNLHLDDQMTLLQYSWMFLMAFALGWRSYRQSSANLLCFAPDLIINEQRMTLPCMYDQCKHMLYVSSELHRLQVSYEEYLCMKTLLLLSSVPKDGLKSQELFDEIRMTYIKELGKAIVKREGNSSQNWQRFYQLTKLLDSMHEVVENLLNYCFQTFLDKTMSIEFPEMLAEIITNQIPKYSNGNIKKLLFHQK
# Method in brief: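 HeLa cells stably carrying an MMTV-luciferase construct were exposed to compound for 6 h at 37 °C, 5% CO2. Cells were then lysed and luminescence read with a Steady-Glo reagent. EC50 and % maximal efficacy were reported.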
# [6] = test system: Mus musculus; test: Toxicity in B10.R3 mouse collagen-induced arthritis model assessed as change in body weight at 30 mg/kg, po qd for 5 weeks relative to control; format: organism-based; design: dose 30 mg/kg, route oral; conditions: in vivo, 840 h
# [7] = organism: Homo sapiens; test: Selectivity ratio of IC50 for human recombinant glucocorticoid receptor to IC50 for human recombinant mineralocorticoid receptor
# [8] = Clearance in B10.R3 mouse at 1 mg/kg, iv; format: ADME, organism-based; design: dose 1 mg/kg, route intravenous; conditions: in vivo; method in brief: as §1
# [9] = Half life in Sprague-Dawley rat at 2 mg/kg, iv; format: ADME, organism-based; design: dose 2 mg/kg, route intravenous; conditions: in vivo; method in brief: as §2
# [10] = test system: Mus musculus; test: Toxicity in B10.R3 mouse collagen-induced arthritis model assessed as change in serum triglyceride level at 30 mg/kg, po qd for 5 weeks relative to control; format: organism-based; design: dose 30 mg/kg, route oral; conditions: in vivo, 840 h
# Method in brief: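 Arthritic B10.RIII CIA mice were dosed orally once daily for 5 weeks. At day 35 they were anesthetized with ketamine (50 mg/kg) and xylazine (15 mg/kg). Body fat was assessed by whole-body density scan. Serum triglycerides were measured by enzymatic kit (Wako L-Type TG-H) and free fatty acids by NEFA-C. Results are expressed as % change versus vehicle and compared by t-test.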
# [11] = test system: Mus musculus; test: Antiarthritic activity in B10.R3 mouse collagen-induced arthritis model assessed as AUC of disease progression inhibition at 30 mg/kg, po qd for 5 weeks; format: functional; conditions: B10.R3, 840 h
# Method in brief: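 B10.RIII mice immunized with porcine type II collagen plus complete Freund's adjuvant were enrolled at the first signs of arthritis. They were dosed orally once daily for 5 weeks; vehicle was 30% Cremophor RH. All four paws were scored 1–4 (maximum 16 per animal). Disease-score AUCs from 10 mice per group were compared with vehicle by Mann–Whitney test.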
# [12] = Volume of distribution at steady state in B10.R3 mouse at 1 mg/kg, iv; format: ADME, organism-based; design: dose 1 mg/kg, route intravenous; conditions: in vivo, read-out: Vdss; method in brief: as §1
# [13] = AUC (infinity) in B10.R3 mouse at 30 mg/kg, po; format: ADME, organism-based; design: time infinity, dose 30 mg/kg, route oral; conditions: plasma; method in brief: as §1
# [14] = Half life in B10.R3 mouse at 1 mg/kg, iv; format: ADME, organism-based; design: dose 1 mg/kg, route intravenous; conditions: in vivo; method in brief: as §1
# [15] = organism: Homo sapiens; test: Selectivity ratio of IC50 for human recombinant glucocorticoid receptor to IC50 for human recombinant progesterone receptor
Compound,pIC50 [1],bioavailability [2] [%],bioavailability [3] [%],Vd [4] [L/kg],Efficacy [5] [%],Activity [6] [%],Ratio IC50 [7],clearance [8] [mL/min/kg],half-life [9] [h],Activity [10] [%],inhibition in vivo at 30 mg/kg [11] [%],Vd [12] [L/kg],AUC(0-inf) [13] [ng·h/mL],half-life [14] [h],Ratio IC50 [15]
COc1ccc(F)cc1C(C)(C)C[C@@](O)(Cc1cc2ccccc2[nH]1)C(F)(F)F,6.68,,,,,,,,,,,,,,
CC(C)(C[C@@](O)(Cc1cc2ccc(C#N)cc2[nH]1)C(F)(F)F)c1cc(S(C)(=O)=O)cc2c1OCC2,6.13,26,51,7.7,10,-8,100,4,1.7,11,45,0.9,32700,2.5,100
